Reference: PMC5900894 (Chemmedchem, 2018)

What was measured:
[1] = test system: human peripheral blood mononuclear cells; assay: IL‐1β production in LPS‐stimulated human PBMCs; assay type: cell-based; settings: pre‐incubated 30 min, LPS 100 ng mL^−1, overnight; tested 0.1, 1, 5, 10 μM
Procedure, shortened: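 PBMCs came from buffy coats diluted 1:1 in PBS and separated by density gradient centrifugation. Cells were washed, checked for viability with 0.1 % trypan blue, and resuspended in RPMI 1640 with 10 % FBS, penicillin and streptomycin in U-bottom wells. Test glycolipid alone or its 1:1 mix with peptide (0.1, 1, 5, 10 μM) was added 30 min before smooth LPS (100 ng mL⁻¹). IL-1β release was the read-out.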

[2] = DOSY NMR diffusion coefficient / aggregation; assay type: physicochemical; settings: FP7 500 μM alone, 310 K, 10 % DMSO in PBS 100 mM pH 5.5
Procedure, shortened: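 Test glycolipid was diluted from a 50 mM DMSO stock into 100 mM PBS pH 5.5 (final DMSO 10 %) and examined at 500 μM by DOSY NMR. Spectra were recorded on the glycolipid alone, then after stepwise peptide additions up to [peptide]/[glycolipid] molar ratios of 0.06 or 0.1. Peptides came from 20 mM DMSO stocks.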

CCCCCCCCCCCCCC(=O)N[C@H]1[C@@H](OP(=O)(O)O)O[C@H](CO)[C@@H](OP(=O)(O)O)[C@@H]1OC(=O)CCCCCCCCCCCCC [FP7]
concentration halving the amount of IL‐1β released [1]: 5 µM | D (diffusion coefficient of FP7) [2]: 6.31×10^−11 m^2 s^−1
